Laboratory results reported in ChEMBL document CHEMBL1817664, “Modulation of cell differentiation, proliferation, and tumor growth by dihydrobenzyloxopyrimidine non-nucleoside reverse transcriptase inhibitors” (2011).
Activity calls are given as the source filed them. No cut-off for these calls is given here.

Legend:
A-375 [1] = experiment: Antitumor activity against human A375 cells xenografted in athymic nude Harlan mouse assessed as reduced tumor growth at 20 mg/kg, ip administered daily 5 days pre week measured every other day
A-375 [2] = experiment: Antiproliferative activity against human A375 cells assessed as cell growth at 15 uM after 96 hrs by trypan blue assay; type: functional; settings: A-375, 96 h, read-out: Activity
Summary of the method: (§1)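 A375 melanoma cells grown in DMEM with 10% FCS at 37 °C, 5% CO2; compounds added in DMSO after 56 h (DMSO 0.005% final for controls). Medium with drug renewed every 48 h. After 96 h, cells harvested and Coulter-counted, with trypan blue exclusion for viability. Counts given as % of DMSO controls; data pooled from three experiments.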

A-375 [3] = experiment: Antiproliferative activity against human A375 cells assessed as cell growth at 25 uM after 96 hrs by trypan blue assay; type: functional; settings: A-375, 96 h, read-out: Activity
Summary of the method: as §1

A-375 [4] = experiment: Induction of apoptosis in human A375 cells assessed as necrotic cells at 25 uM after 96 hrs by propidium iodide staining-based FACS analysis; type: functional, cell-based
A-375 [5] = experiment: Antiproliferative activity against human A375 cells assessed as morphological changes at 5 to 10 uM after 96 hrs by phase contrast microscopy; type: functional, cell-based
Summary of the method: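 A375 cultures in DMEM/10% FCS exposed to 5, 7.5 or 10 μM drug in DMSO; DMSO-only controls. Dendritic-like extensions scored under phase-contrast or bright-field microscopy.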

A-375 [6] = experiment: Induction of apoptosis in human A375 cells after 96 hrs by propidium iodide staining-based FACS analysis; type: functional, cell-based
Summary of the method: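 A375 cells seeded at low (100 000) or high (300 000) density per 25 cm2 flask and cultured 96 h with 20 μM compound. Harvested for biparametric FACS: DNA content by PI uptake (linear) against side scatter (log); at least 10 000 cells per sample. Apoptotic fraction given as mean and SD of three experiments.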

A-375 [7] = experiment: Antiproliferative activity against human A375 cells after 96 hrs by trypan blue assay; type: functional, cell-based
Summary of the method: as §1

A-375 [8] = experiment: Antiproliferative activity against human A375 cells at 5 to 10 uM by trypan blue assay; type: functional, cell-based; settings: TDE = time-dependent effect
Summary of the method: (§2)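 A375 cells plated at (20-50) × 10^3 per 35 mm dish in DMEM/10% FCS. Drug in DMSO added, renewed every 48 h; DMSO alone for controls. After 48 or 96 h, viable cells counted twice per sample by Coulter counter, with trypan blue check. Cells at time t divided by cells seeded, relative to DMSO control as 100%. Mean and SD: four experiments for dose series (5, 10, 20 μM, 96 h), three for time course (5 or 10 μM).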

A-375 [9] = experiment: Induction of apoptosis in human A375 cells seeded as low density at 20 uM after 96 hrs by propidium iodide staining-based FACS analysis
A-375 [10] = experiment: Induction of morphological differentiation in human A375 cells assessed as dentritic-like extension at 5 to 10 uM after 96 hrs by phase contrast microscopy
A-375 [11] = experiment: Induction of apoptosis in human A375 cells seeded as high density at 20 uM after 96 hrs by propidium iodide staining-based FACS analysis
A-375 [12] = experiment: Induction of human A375 cell differentiation assessed as formation of vimentin intermediate filament at 20 uM after 96 hrs by immunofluorescence analysis; type: functional, cell-based
Summary of the method: (§3)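 A375 cells cultured 96 h with drug, then fixed in 4% paraformaldehyde for 10 min and permeabilized in 0.2% Triton X-100/PBS for 5 min. Immunostained for tubulin and vimentin, nuclei counterstained with DAPI.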

A-375 [13] = experiment: Induction of human A375 cell differentiation assessed as microtubule reorganization at 20 uM after 96 hrs by immunofluorescence analysis; type: functional, cell-based
Summary of the method: as §3

A-375 [14] = experiment: Antiproliferative activity against human A375 cells at 20 uM after 96 hrs by trypan blue assay; type: functional
Summary of the method: as §2

A-375 [15] = experiment: Antiproliferative activity against human A375 cells assessed as cell growth at 350 uM after 96 hrs by trypan blue assay; type: functional; settings: A-375, 96 h, read-out: Activity
Summary of the method: (§4)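 A375 melanoma cells were grown in DMEM with 10% FCS, 2 mM L-glutamine and penicillin/streptomycin at 37 °C in 5% CO2, and plated at (20–50) × 10^3 cells per 35 mm plate. Once adherent (56 h), compound in DMSO was added (DMSO 0.005% final), with fresh drug medium every 48 h. After 96 h, viable cells were counted twice by Coulter counter, with trypan blue exclusion. Results are % of DMSO control, pooled from three experiments.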

A-375 [16] = experiment: Antiproliferative activity against human A375 cells at 350 uM after 96 hrs by trypan blue assay; type: functional
Summary of the method: as §4

With `O=C1Nc2ccc(Cl)cc2[C@@](C#CC2CC2)(C(F)(F)F)O1` [EFAVIRENZ] the Activity (A-375 [1]) was “Active” and the growth at 15 µM (A-375 [2]) was 51%.

For `CCC(c1nc(SC2CCCC2)[nH]c(=O)c1C)c1c(F)cccc1F` (stereo not drawn), the growth at 25 µM (A-375 [3]) was 5%.

With `CCC(C)Sc1nc(C(CC)c2c(F)cccc2F)c(C)c(=O)[nH]1` (mixture of isomers) the Activity (A-375 [1]) was “Active”, the Activity (A-375 [4]) was “Active” and the Activity (A-375 [5]) was “Active”. The growth at 25 µM (A-375 [3]) was 5%, the Activity (A-375 [6]) was “Dose-dependent effect” and the Activity (A-375 [7]) was “Dose-dependent effect”.

`CCC(c1cc(=O)[nH]c(SC)n1)c1c(F)cccc1F` (stereo not drawn) gave a growth at 25 µM (A-375 [3]) of 13%.

Compound `CCC(c1cc(O)nc(SC2CCCC2)n1)c1c(F)cccc1F` (stereo not drawn) has a growth at 25 µM (A-375 [3]) of 22%.

`CCC(C)Sc1nc(C(CC)c2c(F)cccc2F)cc(=O)[nH]1` (stereo not drawn) gave a growth at 25 µM (A-375 [3]) of 13%.

With `CCC(c1nc(SC)[nH]c(=O)c1C)c1c(F)cccc1F` (stereo not drawn) the growth at 25 µM (A-375 [3]) was 40%.

Compound `CCC(c1cc(=O)[nH]c(S)n1)c1c(F)cccc1F` (stereo not drawn) has a growth at 25 µM (A-375 [3]) of 100%.

`CCC(C)Sc1nc([C@H](CC)c2c(F)cccc2F)c(C)c(=O)[nH]1` (stereo partly drawn) was tested, and the Activity (A-375 [1]) was “Active”, the Activity (A-375 [8]) was “tde” and the Activity (A-375 [9]) was “inactive”. For the same compound, the Activity (A-375 [10]) was “Active”, the Activity (A-375 [11]) was “Active” and the Activity (A-375 [12]) was “Active”. The Activity (A-375 [13]) was “Active” and the Activity (A-375 [14]) was 70%.

`CCC(c1cc(O)nc(SC(C)C)n1)c1c(F)cccc1F` (stereo not drawn) was tested, and the growth at 25 µM (A-375 [3]) was 19%.

`CCC(c1nc(SC(C)C)[nH]c(=O)c1C)c1c(F)cccc1F` (stereo not drawn) showed a growth at 25 µM (A-375 [3]) of 12%.

For `CCC(c1nc(S)[nH]c(=O)c1C)c1c(F)cccc1F` (stereo not drawn), the growth at 25 µM (A-375 [3]) was 76%.

For `CCC(C)Sc1nc([C@@H](CC)c2c(F)cccc2F)c(C)c(=O)[nH]1` (stereo partly drawn), the Activity (A-375 [8]) was “tde”, the Activity (A-375 [9]) was “inactive” and the Activity (A-375 [10]) was “Active”. For the same compound, the Activity (A-375 [11]) was “Active”, the Activity (A-375 [12]) was “Active” and the Activity (A-375 [13]) was “Active”. For the same compound, the Activity (A-375 [14]) was 70%.

In the case of `Cc1ccnc2c1NC(=O)c1cccnc1N2C1CC1` [NEVIRAPINE], the growth at 350 µM (A-375 [15]) is reported as 35%, the Activity (A-375 [16]) is reported as 50% and the Activity (A-375 [9]) is reported as “inactive”. The Activity (A-375 [11]) was “inactive”, the Activity (A-375 [12]) was “Active” and the Activity (A-375 [13]) was “Active”.
